# ChEMBL document CHEMBL4382192, “Discovery of a potent dual ALK and EGFR T790M inhibitor” (Eur J Med Chem, 2017)
# Tests used:
# [1] = biological target: Inhibitor of nuclear factor kappa-B kinase subunit beta (Homo sapiens) (UniProt O14920); test: Binding affinity to wild-type human full length IKK-beta (M1 to S756 residues) expressed in mammalian expression system assessed as residual binding level at 1 uM by Kinomescan method relative to control
# Outline: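 Single-point kinome-wide KINOMEscan binding panel, test compound at 1 μM, run by the provider's standard protocol.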
# [2] = test system: Proto-oncogene tyrosine-protein kinase receptor Ret (Homo sapiens), P07949 [V804M]; test: Binding affinity to human partial length RET V804M mutant (E713 to D1014 residues) expressed in bacterial expression system assessed as residual binding level at 1 uM by Kinomescan method relative to control
# Outline: (§1)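 Kinome-wide selectivity panel run by the KINOMEscan method, with the test compound at a single concentration of 1 μM. Wild-type and mutant kinases were profiled in the same screen.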
# [3] = biological target: TGF-beta receptor type-1 (Homo sapiens) (UniProt P36897); test: Binding affinity to wild-type human partial length TGFBR1 (D179 to M503 residues) expressed in bacterial expression system assessed as residual binding level at 1 uM by Kinomescan method relative to control
# [4] = biological target: Activin receptor type-1B (Homo sapiens) (UniProt P36896); test: Binding affinity to wild-type human ACVR1B (S187 to I505 residues) expressed in bacterial expression system assessed as residual binding level at 1 uM by Kinomescan method relative to control
# Sequence of Activin receptor type-1B (Homo sapiens) (P36896 whole entry, the tested form may be a part): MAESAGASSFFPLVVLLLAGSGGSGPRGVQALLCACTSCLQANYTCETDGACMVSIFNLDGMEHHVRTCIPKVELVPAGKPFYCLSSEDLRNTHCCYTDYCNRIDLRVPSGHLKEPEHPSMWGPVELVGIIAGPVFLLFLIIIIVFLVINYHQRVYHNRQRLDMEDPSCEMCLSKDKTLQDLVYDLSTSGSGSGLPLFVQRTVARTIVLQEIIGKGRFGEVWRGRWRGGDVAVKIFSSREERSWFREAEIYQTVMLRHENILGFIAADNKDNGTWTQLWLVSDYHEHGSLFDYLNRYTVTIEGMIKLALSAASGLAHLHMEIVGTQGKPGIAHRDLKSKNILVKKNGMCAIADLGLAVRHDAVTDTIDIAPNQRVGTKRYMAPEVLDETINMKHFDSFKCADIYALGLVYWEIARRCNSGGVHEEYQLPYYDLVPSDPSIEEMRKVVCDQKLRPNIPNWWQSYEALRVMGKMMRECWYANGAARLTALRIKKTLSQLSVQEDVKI
# [5] = test system: Epidermal growth factor receptor (Homo sapiens), P00533 [L858R]; test: Binding affinity to human partial length EGFR L858R mutant (R669 to V1011 residues) expressed in bacterial expression system assessed as residual binding level at 1 uM by Kinomescan method relative to control; outline: as §1
# Activated CDC42 kinase 1 = Activated CDC42 kinase 1 (Homo sapiens, UniProt Q07912); test: Binding affinity to wild-type human partial length TNK2 (S159 to D474 residues) expressed in bacterial expression system assessed as residual binding level at 1 uM by Kinomescan method relative to control
# Sequence of Activated CDC42 kinase 1 (Q07912 whole entry, looked up, the tested form may be a part): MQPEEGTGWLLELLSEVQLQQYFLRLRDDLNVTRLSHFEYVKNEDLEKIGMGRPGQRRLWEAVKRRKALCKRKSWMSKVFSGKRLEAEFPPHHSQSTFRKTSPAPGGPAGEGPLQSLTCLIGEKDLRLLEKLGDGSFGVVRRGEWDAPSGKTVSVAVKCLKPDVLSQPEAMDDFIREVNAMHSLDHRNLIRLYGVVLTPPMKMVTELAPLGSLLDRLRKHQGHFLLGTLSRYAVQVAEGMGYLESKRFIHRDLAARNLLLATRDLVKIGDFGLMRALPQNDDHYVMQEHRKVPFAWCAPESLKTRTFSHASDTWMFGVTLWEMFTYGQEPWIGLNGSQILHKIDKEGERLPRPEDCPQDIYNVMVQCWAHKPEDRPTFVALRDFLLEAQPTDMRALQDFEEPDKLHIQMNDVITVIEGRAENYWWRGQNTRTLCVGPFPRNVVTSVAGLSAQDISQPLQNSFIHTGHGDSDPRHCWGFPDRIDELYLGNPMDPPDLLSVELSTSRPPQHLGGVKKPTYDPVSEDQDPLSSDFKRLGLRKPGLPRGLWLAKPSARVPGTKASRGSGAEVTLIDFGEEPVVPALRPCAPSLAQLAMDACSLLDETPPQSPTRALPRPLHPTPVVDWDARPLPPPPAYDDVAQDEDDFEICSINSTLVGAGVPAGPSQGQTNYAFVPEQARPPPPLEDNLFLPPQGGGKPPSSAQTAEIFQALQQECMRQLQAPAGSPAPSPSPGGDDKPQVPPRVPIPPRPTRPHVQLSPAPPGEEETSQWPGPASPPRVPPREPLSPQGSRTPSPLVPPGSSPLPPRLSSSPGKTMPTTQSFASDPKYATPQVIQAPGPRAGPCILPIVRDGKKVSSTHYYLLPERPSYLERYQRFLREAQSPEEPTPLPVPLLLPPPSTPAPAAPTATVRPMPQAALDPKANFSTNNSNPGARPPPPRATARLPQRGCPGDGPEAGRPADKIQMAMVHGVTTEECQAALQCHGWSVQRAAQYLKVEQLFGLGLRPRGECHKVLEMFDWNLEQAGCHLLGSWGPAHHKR
# [6] = biological target: Serine/threonine-protein kinase PAK 2 (Homo sapiens) (UniProt Q13177); test: Binding affinity to wild-type human partial length PAK2 (P151 to R525 residues) expressed in bacterial expression system assessed as residual binding level at 1 uM by Kinomescan method relative to control
# Sequence of Serine/threonine-protein kinase PAK 2 (Homo sapiens) (Q13177 whole entry, the tested form may be a part): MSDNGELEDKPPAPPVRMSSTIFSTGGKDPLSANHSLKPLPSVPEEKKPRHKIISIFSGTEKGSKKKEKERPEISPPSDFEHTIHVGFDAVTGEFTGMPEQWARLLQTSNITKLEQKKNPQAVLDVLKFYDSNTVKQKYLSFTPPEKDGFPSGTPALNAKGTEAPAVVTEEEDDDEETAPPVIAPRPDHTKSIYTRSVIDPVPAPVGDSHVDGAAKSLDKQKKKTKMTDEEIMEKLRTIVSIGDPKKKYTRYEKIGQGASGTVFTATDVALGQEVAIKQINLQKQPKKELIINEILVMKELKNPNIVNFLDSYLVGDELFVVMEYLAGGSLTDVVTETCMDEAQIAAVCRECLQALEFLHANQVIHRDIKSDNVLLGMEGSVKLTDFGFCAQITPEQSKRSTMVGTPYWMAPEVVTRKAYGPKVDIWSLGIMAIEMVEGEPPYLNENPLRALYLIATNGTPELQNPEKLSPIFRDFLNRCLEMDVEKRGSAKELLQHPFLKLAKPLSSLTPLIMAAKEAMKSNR
# [7] = biological target: Tyrosine-protein kinase Yes (Homo sapiens) (UniProt P07947); test: Binding affinity to wild-type human partial length YES (T257 to L543 residues) expressed in bacterial expression system assessed as residual binding level at 1 uM by Kinomescan method relative to control
# [8] = biological target: Ephrin type-B receptor 4 (Homo sapiens) (UniProt P54760); test: Binding affinity to wild-type human partial length EPHB4 (H585 to G892 residues) expressed in bacterial expression system assessed as residual binding level at 1 uM by Kinomescan method relative to control
# Sequence of Ephrin type-B receptor 4 (Homo sapiens) (P54760 whole entry, the tested form may be a part): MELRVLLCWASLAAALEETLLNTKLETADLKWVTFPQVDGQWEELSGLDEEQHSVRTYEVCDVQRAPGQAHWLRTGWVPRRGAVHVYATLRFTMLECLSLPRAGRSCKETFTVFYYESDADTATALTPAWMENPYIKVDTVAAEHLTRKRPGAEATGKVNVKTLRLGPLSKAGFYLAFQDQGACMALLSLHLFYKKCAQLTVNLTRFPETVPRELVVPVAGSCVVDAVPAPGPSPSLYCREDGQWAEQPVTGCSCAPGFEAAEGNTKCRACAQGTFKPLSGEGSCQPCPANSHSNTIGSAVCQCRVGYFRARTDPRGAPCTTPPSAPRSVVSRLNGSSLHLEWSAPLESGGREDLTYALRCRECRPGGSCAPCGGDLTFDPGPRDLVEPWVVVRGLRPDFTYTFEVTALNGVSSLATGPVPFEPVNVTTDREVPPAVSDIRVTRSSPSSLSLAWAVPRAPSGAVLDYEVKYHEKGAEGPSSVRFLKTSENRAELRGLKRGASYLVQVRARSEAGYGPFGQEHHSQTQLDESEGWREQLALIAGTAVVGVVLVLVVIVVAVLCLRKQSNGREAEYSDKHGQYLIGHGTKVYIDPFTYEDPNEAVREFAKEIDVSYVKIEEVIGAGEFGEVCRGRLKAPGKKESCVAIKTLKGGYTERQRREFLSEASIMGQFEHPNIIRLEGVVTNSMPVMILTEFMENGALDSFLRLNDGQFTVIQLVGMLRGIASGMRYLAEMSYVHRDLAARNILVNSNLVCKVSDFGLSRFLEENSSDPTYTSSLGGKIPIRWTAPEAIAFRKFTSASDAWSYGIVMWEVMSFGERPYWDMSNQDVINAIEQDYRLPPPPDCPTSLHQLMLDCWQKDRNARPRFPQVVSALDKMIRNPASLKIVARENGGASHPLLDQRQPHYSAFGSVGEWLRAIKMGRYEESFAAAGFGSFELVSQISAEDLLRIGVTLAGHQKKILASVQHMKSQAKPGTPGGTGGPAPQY
# [9] = biological target: Receptor-interacting serine/threonine-protein kinase 1 (Homo sapiens) (UniProt Q13546); test: Binding affinity to wild-type human partial length RIPK1 (M1 to K305 residues) expressed in bacterial expression system assessed as residual binding level at 1 uM by Kinomescan method relative to control
# Sequence of Receptor-interacting serine/threonine-protein kinase 1 (Homo sapiens) (Q13546 whole entry, the tested form may be a part): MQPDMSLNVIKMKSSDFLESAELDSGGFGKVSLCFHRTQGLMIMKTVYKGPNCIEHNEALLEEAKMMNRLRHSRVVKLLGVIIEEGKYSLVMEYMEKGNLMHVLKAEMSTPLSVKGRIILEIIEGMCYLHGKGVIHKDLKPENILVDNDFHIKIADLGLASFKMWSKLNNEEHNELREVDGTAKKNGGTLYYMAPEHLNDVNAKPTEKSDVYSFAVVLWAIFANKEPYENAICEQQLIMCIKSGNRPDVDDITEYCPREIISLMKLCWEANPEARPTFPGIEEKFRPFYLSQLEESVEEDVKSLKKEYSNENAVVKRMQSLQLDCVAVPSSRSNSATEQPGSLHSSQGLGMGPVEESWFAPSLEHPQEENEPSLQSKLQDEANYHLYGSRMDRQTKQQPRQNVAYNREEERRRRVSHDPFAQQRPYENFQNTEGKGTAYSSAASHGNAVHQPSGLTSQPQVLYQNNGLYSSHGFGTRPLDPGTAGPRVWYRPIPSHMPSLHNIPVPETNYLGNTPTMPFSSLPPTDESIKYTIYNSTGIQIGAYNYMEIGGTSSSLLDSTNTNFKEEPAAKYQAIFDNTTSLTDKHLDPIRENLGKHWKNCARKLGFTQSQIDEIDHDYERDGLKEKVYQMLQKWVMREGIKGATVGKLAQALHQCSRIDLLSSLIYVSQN
# [10] = biological target: Interferon-induced, double-stranded RNA-activated protein kinase (Homo sapiens) (UniProt P19525); test: Binding affinity to wild-type human partial length PRKR (F247 to C551 residues) expressed in bacterial expression system assessed as residual binding level at 1 uM by Kinomescan method relative to control
# [11] = test system: Hepatocyte growth factor receptor (Homo sapiens), P08581 [M1250T]; test: Binding affinity to human partial length MET M1250T mutant (D1010 to S1367 residues) expressed in bacterial expression system assessed as residual binding level at 1 uM by Kinomescan method relative to control; outline: as §1
# [12] = biological target: Interleukin-1 receptor-associated kinase 4 (Homo sapiens) (UniProt Q9NWZ3); test: Binding affinity to wild-type human partial length IRAK4 (M1 to S460 residues) expressed in mammalian expression system assessed as residual binding level at 1 uM by Kinomescan method relative to control
# [13] = biological target: Dual specificity testis-specific protein kinase 1 (Homo sapiens) (UniProt Q15569); test: Binding affinity to wild-type human full length TESK1 (R37 to S626 residues) expressed in bacterial expression system assessed as residual binding level at 1 uM by Kinomescan method relative to control
# Sequence of Dual specificity testis-specific protein kinase 1 (Homo sapiens) (Q15569 whole entry, looked up, the tested form may be a part): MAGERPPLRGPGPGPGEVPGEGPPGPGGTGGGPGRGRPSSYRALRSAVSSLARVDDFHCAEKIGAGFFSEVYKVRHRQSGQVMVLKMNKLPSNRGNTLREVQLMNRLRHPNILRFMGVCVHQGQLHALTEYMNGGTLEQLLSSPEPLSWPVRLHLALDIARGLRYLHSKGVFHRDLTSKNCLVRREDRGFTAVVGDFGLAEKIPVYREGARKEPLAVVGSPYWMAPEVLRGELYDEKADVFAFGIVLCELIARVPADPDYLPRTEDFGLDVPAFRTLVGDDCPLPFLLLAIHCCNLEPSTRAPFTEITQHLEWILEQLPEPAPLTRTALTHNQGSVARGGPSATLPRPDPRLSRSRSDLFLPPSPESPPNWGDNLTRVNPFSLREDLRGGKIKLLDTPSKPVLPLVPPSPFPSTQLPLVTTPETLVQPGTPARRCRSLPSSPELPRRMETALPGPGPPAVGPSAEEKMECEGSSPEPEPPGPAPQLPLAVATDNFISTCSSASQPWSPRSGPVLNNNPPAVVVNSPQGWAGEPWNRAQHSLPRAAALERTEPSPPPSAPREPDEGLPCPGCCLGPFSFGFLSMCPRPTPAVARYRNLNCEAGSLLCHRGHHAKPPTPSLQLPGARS
# [14] = biological target: Insulin receptor-related protein (Homo sapiens) (UniProt P14616); test: Binding affinity to wild-type human partial length INSRR (R950 to E1278 residues) expressed in bacterial expression system assessed as residual binding level at 1 uM by Kinomescan method relative to control
# [15] = biological target: Mitotic checkpoint serine/threonine-protein kinase BUB1 (Homo sapiens) (UniProt O43683); test: Binding affinity to wild-type human partial length BUB1 (Q724 to K1085 residues) expressed in mammalian expression system assessed as residual binding level at 1 uM by Kinomescan method relative to control
# [16] = biological target: Mitogen-activated protein kinase kinase kinase 20 (Homo sapiens) (UniProt Q9NYL2); test: Binding affinity to wild-type human partial length ZAK (M1 to L331 residues) expressed in bacterial expression system assessed as residual binding level at 1 uM by Kinomescan method relative to control
# [17] = biological target: Non-receptor tyrosine-protein kinase TYK2 (Homo sapiens) (UniProt P29597); test: Binding affinity to wild-type human partial length TYK2 JH1 catalytic domain (V877 to C1187 residues) expressed in mammalian expression system assessed as residual binding level at 1 uM by Kinomescan method relative to control
# [18] = biological target: Dual serine/threonine and tyrosine protein kinase (Homo sapiens) (UniProt Q6XUX3); test: Binding affinity to wild-type human full length RIPK5 (M1 to T929 residues) expressed in mammalian expression system assessed as residual binding level at 1 uM by Kinomescan method relative to control
# [19] = Volume of distribution at steady state in mouse at 2 mg/kg, iv; type: ADME, organism-based; details: in vivo, read-out: Vdss
# [20] = Drug uptake in mouse lung at 2 mg/kg, iv after 2 hrs; type: ADME, organism-based; details: read-out: Drug uptake
# [21] = biological target: Mast/stem cell growth factor receptor Kit (Homo sapiens) (UniProt P10721); test: Binding affinity to wild-type human partial length autoinhibited KIT (Y545 to D952 residues) expressed in mammalian expression system assessed as residual binding level at 1 uM by Kinomescan method relative to control
# [22] = test system: Proto-oncogene tyrosine-protein kinase receptor Ret (Homo sapiens), P07949 [V804L]; test: Binding affinity to human partial length RET V804L mutant (E713 to D1014 residues) expressed in bacterial expression system assessed as residual binding level at 1 uM by Kinomescan method relative to control; outline: as §1
# [23] = biological target: Serine/threonine-protein kinase PLK1 (Homo sapiens) (UniProt P53350); test: Binding affinity to wild-type human partial length PLK1 (A33 to F325 residues) expressed in mammalian expression system assessed as residual binding level at 1 uM by Kinomescan method relative to control
# Sequence of Serine/threonine-protein kinase PLK1 (Homo sapiens) (P53350 whole entry, the tested form may be a part): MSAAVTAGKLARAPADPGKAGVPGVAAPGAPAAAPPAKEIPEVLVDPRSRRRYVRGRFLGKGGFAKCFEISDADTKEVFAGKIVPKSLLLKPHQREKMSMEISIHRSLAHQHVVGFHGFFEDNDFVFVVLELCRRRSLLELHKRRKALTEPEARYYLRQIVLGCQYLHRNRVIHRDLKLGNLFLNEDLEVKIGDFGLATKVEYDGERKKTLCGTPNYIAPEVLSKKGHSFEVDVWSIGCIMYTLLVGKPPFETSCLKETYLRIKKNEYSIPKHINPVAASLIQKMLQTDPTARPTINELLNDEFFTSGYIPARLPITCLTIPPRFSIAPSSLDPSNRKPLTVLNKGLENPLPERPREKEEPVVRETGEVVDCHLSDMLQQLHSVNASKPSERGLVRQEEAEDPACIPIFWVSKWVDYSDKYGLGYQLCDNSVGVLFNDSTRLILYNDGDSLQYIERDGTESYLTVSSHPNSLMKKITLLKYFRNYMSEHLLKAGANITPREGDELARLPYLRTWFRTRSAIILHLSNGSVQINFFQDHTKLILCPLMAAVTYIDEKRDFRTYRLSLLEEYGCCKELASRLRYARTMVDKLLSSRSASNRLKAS
# [24] = AUClast in mouse at 10 mg/kg, po; type: ADME, organism-based; parameters: dose 10 mg/kg, time 0 - last, route oral; details: in vivo
# [25] = Cmax in mouse at 10 mg/kg, po; type: ADME, organism-based; parameters: dose 10 mg/kg, route oral; details: in vivo
smiles,measurement,setting,value
C=CC(=O)Nc1cc(Nc2ncc(Cl)c(Nc3ccccc3S(=O)(=O)C(C)C)n2)c(OC)cc1N(C)CCN(C)C,Activity,[1],96%
same,Activity,[2],15%
same,Activity,[3],18%
same,Activity,[4],16%
same,Activity,[5],0%
same,Activity,Activated CDC42 kinase 1,0.15%
same,Activity,[6],62%
same,Activity,[7],17%
same,Activity,[8],76%
same,Activity,[9],82%
same,Activity,[10],66%
same,Activity,[11],14%
same,Activity,[12],96%
same,Activity,[13],91%
same,Activity,[14],0.25%
same,Activity,[15],87%
same,Activity,[16],86%
same,Activity,[17],17%
same,Activity,[18],60%
same,Vd,[19],2.66 L/kg
same,concentration at 2 h,[20],2360 nM
same,Activity,[21],66%
same,Activity,[22],14%
same,Activity,[23],83%
same,AUC(0-t),[24],1550 ng·h/mL
same,Cmax,[25],520 ng/mL
